In ChEMBL document CHEMBL4425169 (ACS Med Chem Lett, 2016):
Active and inactive are the calls of the source. No cut-off for these calls is given here.

Assays:
[1] = tested on: Rattus norvegicus; assay: Antihypertensive activity in spontaneously hypertensive rat assessed as reduction in systolic blood pressure administered via oral gavage once daily for 4 days measured on day 4 by telemetry; assay type: functional, organism-based
[2] = Drug metabolism in dog hepatocytes assessed as oxidation at 1 uM measured at 120 mins; assay type: ADME, cell-based, Canis lupus familiaris, Hepatocyte; settings: read-out: Drug metabolism
[3] = Volume of distribution at steady state in rat at 1 mg/kg, iv or 2 mg/kg, po; assay type: ADME, organism-based; settings: in vivo, read-out: Vdss
Summary of the method: (§1)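 Rats dosed once at 1 mg/kg IV and, separately, 2 mg/kg PO, with n = 3. Derived parameters were plasma clearance, Vdss, dose-normalized oral AUC (μM·h·kg/mg), half-life, and oral bioavailability (F%).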

[4] = Dose normalized AUC in rhesus monkey at 2 mg/kg, po; assay type: ADME, organism-based, Macaca mulatta; settings: in vivo
[5] = Drug metabolism in rat hepatocytes assessed as oxidation at 1 uM measured at 120 mins; assay type: ADME, cell-based, Hepatocyte; settings: 2 h
[6] = Volume of distribution at steady state in dog at 1 mg/kg, iv or 2 mg/kg, po; assay type: ADME, organism-based, Canis lupus familiaris; settings: in vivo, read-out: Vdss
[7] = target: T1, Sodium-dependent serotonin transporter (Homo sapiens, UniProt P31645); assay: Inhibition of human SERT
T1 sequence (P31645 whole entry): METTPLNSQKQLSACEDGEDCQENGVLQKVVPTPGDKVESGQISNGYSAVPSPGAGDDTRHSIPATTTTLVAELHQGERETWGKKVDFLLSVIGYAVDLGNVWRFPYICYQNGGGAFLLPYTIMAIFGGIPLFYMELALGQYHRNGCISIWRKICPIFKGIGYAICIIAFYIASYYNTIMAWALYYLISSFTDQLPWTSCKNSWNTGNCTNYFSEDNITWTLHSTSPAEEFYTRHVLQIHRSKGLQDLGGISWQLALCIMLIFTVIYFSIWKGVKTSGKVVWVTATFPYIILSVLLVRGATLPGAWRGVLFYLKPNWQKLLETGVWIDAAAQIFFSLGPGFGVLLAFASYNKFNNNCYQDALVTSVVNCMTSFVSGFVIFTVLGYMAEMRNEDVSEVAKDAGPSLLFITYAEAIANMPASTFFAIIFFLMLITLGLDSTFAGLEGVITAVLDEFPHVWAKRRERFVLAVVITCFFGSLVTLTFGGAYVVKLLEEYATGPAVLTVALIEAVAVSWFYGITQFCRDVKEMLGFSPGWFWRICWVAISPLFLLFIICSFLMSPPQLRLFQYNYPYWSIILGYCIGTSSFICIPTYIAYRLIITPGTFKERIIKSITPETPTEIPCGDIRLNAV

[8] = Drug metabolism in human hepatocytes assessed as glucuronidation at 1 uM measured at 120 mins; assay type: ADME, cell-based, Hepatocyte; settings: read-out: Drug metabolism
[9] = Cardiotoxicity in vagotomized cardiovascular dog model assessed as effect on heart rate at plasma concentration <= 11.6 uM at 1 to 7 mg/kg, iv administered during three sequential 30 min periods; assay type: toxicity, organism-based, Canis lupus familiaris; settings: in vivo, 0.5 h
Summary of the method: (§2)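 Anesthetized, vagotomized dogs received IV infusions over sequential periods at 1, 2 and 7 mg/kg (10 mg/kg cumulative). Heart rate, mean arterial pressure and ECG intervals (PR, QRS, QT/QTc) were recorded predose and during each infusion period. Plasma concentrations were measured.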

[10] = Dose normalized AUC in rat at 2 mg/kg, po; assay type: ADME, organism-based; settings: in vivo; summary of the method: as §1
[11] = tested on: Rattus norvegicus; assay: Antihypertensive activity in spontaneously hypertensive rat assessed as reduction in systolic blood pressure at 3 mg/kg via oral gavage qd administered for 4 days measured on day 4 by telemetry (reference value: 2.5 +/- 2.2 mmHg); assay type: functional
[12] = target: T1, Sodium-dependent serotonin transporter; assay: Inhibition of [3H]-serotonin uptake at human SERT transfected in HEK293 cells; assay type: cell-based
[13] = target: Cytochrome P450 3A4 (Homo sapiens, UniProt P08684); assay: Time dependent inhibition of human CYP3A4 at 10 to 50 uM; assay type: ADME
Sequence of Cytochrome P450 3A4 (P08684 whole entry): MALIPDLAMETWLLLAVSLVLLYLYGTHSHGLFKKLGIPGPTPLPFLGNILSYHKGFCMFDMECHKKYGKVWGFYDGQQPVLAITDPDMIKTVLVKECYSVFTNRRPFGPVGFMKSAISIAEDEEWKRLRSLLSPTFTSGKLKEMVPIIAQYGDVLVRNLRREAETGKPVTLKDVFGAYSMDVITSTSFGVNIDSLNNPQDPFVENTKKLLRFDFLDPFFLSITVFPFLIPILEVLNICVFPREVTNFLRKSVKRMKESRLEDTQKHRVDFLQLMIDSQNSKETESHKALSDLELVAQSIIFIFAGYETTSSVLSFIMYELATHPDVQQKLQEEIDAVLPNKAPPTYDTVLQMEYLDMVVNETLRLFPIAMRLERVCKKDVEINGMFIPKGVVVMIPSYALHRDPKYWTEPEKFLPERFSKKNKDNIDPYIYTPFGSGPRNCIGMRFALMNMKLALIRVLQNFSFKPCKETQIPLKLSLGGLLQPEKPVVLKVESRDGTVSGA

[14] = Cardiotoxicity in vagotomized cardiovascular dog model assessed as effect on QRS complex at plasma concentration <= 11.6 uM at 1 to 7 mg/kg, iv administered during three sequential 30 min periods; assay type: toxicity, organism-based, Canis lupus familiaris; settings: in vivo, 0.5 h; summary of the method: as §2
[15] = Drug excretion in bile duct cannulated rat urine; assay type: ADME; settings: in vivo
[16] = target: Voltage-dependent L-type calcium channel subunit alpha-1C (Homo sapiens, UniProt Q13936); assay: Inhibition of Cav1.2 (unknown origin)
Sequence of Voltage-dependent L-type calcium channel subunit alpha-1C (Q13936 whole entry): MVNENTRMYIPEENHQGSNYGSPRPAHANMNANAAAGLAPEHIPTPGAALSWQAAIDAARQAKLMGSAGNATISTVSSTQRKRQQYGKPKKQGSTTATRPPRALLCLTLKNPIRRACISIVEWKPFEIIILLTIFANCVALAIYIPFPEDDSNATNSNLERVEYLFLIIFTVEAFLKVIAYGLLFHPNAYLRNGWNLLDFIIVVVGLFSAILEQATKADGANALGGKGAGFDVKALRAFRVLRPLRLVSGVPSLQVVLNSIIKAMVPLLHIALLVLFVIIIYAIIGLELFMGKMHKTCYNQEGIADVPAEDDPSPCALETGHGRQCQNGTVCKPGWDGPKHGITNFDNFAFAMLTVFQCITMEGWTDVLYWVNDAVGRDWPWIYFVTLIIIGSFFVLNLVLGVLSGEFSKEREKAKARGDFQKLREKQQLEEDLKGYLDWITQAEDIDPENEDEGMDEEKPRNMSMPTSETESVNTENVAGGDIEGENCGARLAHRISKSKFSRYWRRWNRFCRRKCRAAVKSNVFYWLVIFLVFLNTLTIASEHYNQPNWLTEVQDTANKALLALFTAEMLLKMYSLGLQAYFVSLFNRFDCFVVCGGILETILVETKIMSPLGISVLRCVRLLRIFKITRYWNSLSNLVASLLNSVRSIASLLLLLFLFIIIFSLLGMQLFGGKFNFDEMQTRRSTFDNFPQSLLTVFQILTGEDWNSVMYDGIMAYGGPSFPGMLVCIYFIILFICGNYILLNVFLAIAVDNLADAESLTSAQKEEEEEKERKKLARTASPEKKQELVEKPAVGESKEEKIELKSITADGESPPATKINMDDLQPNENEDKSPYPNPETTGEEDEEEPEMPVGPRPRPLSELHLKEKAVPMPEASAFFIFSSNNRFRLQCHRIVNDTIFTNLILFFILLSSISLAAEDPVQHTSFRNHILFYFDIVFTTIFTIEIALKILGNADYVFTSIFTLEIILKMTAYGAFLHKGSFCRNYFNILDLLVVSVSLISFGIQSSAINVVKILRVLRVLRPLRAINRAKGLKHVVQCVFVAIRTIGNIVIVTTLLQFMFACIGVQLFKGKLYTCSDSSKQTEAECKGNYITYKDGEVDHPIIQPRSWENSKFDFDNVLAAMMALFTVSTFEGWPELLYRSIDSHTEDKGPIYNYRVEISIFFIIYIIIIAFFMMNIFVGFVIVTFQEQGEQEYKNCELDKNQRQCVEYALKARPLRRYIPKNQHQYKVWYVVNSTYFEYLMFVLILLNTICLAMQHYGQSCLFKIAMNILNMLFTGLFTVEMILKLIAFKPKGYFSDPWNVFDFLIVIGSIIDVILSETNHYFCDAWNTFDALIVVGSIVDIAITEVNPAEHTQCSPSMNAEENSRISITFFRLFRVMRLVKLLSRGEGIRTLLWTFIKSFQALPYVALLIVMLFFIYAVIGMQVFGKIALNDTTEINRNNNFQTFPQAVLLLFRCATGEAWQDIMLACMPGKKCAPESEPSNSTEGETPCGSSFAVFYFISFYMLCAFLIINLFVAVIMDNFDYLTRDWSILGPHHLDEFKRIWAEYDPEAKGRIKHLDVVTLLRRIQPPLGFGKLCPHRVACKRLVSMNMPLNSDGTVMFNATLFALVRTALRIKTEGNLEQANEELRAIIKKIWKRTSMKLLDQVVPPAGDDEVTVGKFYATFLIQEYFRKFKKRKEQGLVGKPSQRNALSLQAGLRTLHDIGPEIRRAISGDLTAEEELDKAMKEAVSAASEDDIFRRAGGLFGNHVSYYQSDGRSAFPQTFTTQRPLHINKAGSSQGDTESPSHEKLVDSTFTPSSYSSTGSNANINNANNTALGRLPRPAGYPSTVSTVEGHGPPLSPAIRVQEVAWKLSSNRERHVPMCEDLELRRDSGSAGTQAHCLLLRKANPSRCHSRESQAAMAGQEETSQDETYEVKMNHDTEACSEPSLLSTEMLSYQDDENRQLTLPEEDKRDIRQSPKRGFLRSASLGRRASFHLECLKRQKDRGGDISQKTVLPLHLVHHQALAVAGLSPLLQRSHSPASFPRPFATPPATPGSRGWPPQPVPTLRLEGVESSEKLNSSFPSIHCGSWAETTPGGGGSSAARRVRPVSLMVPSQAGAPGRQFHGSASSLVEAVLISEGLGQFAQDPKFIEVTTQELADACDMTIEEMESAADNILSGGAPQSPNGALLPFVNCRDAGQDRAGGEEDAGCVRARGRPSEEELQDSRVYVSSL

[17] = Oral bioavailability in rhesus monkey at 2 mg/kg; assay type: ADME, organism-based, Macaca mulatta; settings: in vivo
[18] = Cardiotoxicity in vagotomized cardiovascular dog model assessed as effect on mean arterial pressure at plasma concentration <= 11.6 uM at 1 to 7 mg/kg, iv administered during three sequential 30 min periods; assay type: toxicity, organism-based, Canis lupus familiaris; settings: in vivo, 0.5 h; summary of the method: as §2
[19] = target: T2, ATP-sensitive inward rectifier potassium channel 10 (Homo sapiens) (UniProt P78508); assay: Inhibition of Kir4.1 (unknown origin) upto 30 uM
T2 sequence (whole entry): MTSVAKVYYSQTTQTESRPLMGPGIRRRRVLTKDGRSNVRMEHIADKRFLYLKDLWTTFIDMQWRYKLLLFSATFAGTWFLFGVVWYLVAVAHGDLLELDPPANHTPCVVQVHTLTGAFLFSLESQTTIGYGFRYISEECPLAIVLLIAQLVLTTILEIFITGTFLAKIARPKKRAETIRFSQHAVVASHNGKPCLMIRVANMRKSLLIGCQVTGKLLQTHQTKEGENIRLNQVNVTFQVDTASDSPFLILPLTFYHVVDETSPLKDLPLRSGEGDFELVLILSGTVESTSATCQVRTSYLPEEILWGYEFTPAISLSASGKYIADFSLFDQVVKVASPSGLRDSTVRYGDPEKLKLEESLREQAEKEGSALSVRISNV

[20] = Drug metabolism in monkey hepatocytes assessed as lactone hydrolysis at 1 uM measured at 120 mins; assay type: ADME, cell-based, Macaca mulatta, Hepatocyte; settings: rhesus monkey, read-out: Drug metabolism
[21] = Oral bioavailability in rat at 2 mg/kg; assay type: ADME, organism-based; settings: in vivo; summary of the method: as §1
[22] = tested on: Rattus norvegicus; assay: Kaliuretic activity in Sprague-Dawley rat at 10 mg/kg via oral gavage administered 30 mins prior to void induction by loading saline measured upto 4 hrs relative to vehicle treated control; assay type: functional
Summary of the method: (§3)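 Acute rat diuresis model in male-unspecified Sprague-Dawley rats, single oral dose, urine collected over 4 h. Urine volume, sodium excretion and potassium excretion expressed as fold increase over vehicle-treated controls; n = 5 per group; significance tested against vehicle.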

[23] = target: T3, Inward rectifier potassium channel 13 (Homo sapiens) (UniProt O60928); assay: Inhibition of Kir7.1 (unknown origin) upto 30 uM
T3 sequence (whole entry): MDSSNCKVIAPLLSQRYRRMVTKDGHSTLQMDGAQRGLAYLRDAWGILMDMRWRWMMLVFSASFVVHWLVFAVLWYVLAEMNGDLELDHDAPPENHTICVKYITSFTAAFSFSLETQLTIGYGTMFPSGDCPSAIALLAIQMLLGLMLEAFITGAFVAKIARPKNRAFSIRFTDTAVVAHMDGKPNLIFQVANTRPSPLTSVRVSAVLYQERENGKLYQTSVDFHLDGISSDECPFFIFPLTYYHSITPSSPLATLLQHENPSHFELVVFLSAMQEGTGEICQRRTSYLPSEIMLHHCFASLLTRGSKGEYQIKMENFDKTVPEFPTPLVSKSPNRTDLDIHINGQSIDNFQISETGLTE

[24] = tested on: Rattus norvegicus; assay: Kaliuretic activity in Sprague-Dawley rat at 1 mg/kg via oral gavage administered 30 mins prior to void induction by loading saline measured upto 4 hrs relative to vehicle treated control; assay type: functional; summary of the method: as §3
[25] = Drug metabolism in bile duct cannulated rat assessed as CYP3A4-mediated oxidative metabolite formation; assay type: ADME
[26] = tested on: Rattus norvegicus; assay: Natriuretic activity in Sprague-Dawley rat at 0.3 mg/kg via oral gavage administered 30 mins prior to void induction by loading saline measured upto 4 hrs relative to vehicle treated control; assay type: functional; summary of the method: as §3

Cc1c([C@@H](O)CN2CCN(C[C@H](O)c3ccc4c(c3C)COC4=O)CC2)ccc2c1COC2=O [MK-7145]
Activity [1]: Dose-dependent effect
metabolised at 2 h, 1 µM [2]: 15 to 37%
Vd [3]: 3.8 L/kg
AUC/dose [4]: 0.3 µM·kg·h/mg
Drug metabolism [5]: 15 to 37%
Vd [6]: 7.5 L/kg
IC50 [7]: 0.12 µM
metabolised at 2 h, 1 µM [8]: < 1%
Activity [9]: Non-Toxic
AUC/dose [10]: 0.14 µM·kg·h/mg
Activity [11]: 12.4 mmHg
IC50 [12]: 2.4 µM
TDI [13]: Not Active
Activity [14]: Non-Toxic
Drug excretion [15]: Metabolite_Detected
IC50 [16]: > 30 µM
bioavailability [17]: 25%
Activity [18]: Non-Toxic
inhibition [19]: inactive
metabolised at 2 h, 1 µM [20]: < 1%
bioavailability [21]: 21%
fold change (FC) [22]: 1.7
inhibition [23]: inactive
fold change (FC) [24]: 1.8
Drug metabolism [25]: Metabolite_Detected
fold change (FC) [26]: 6.2
